The results in this text go back to ChEMBL document CHEMBL1146966, “Beta'-hydroxy-alpha,beta-unsaturated ketones: a new pharmacophore for the design of anticancer drugs” (2006).

The structures appear in SMILES notation. Bounds are passed on as bounds.

Common to all, as to type: functional
One assay deals with SW1573. The assay can be described thus: Antiproliferative activity against SW1573 cell line after 48 hrs by SRB assay. The settings on record: Homo sapiens, SW1573, 48 h. In short, it runs like this:
(§1)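 Human solid tumor cells exposed 48 h to compound in duplicate at five tenfold dilutions, top final concentration 100 µM (DMSO stock at 400× that; controls got matching DMSO). Cells precipitated with ice-cold 50% TCA, fixed 60 min at 4 °C, stained by SRB, OD read at 490 nm. Percentage growth from OD at start versus end of exposure, corrected for medium-only background. GI50 = concentration giving PG +50 (NCI protocol); means of two to four experiments.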
In general terms: In SRB staining, fixed cells bind dye roughly in proportion to their protein.

In the next assay the test system is A2780. The assay can be described thus: Antiproliferative activity against A2780 cell line after 48 hrs by SRB assay. The settings on record: Homo sapiens, A2780, 48 h. In short, it runs like this: as §1
The test system of another assay is WiDr. The experiment in a line: Antiproliferative activity against WiDr cell line after 48 hrs by SRB assay. Conditions: Homo sapiens. In short, it runs like this: as §1

Regarding `CC(C)(C)/C=C/C(=O)CC(O)C(C)(C)C` (stereo not drawn), the 50% growth inhibitory concentration (GI50) (as a rule, the concentration giving 50% growth inhibition) was determined as 26 µM in the assay with SW1573, 9.9 µM in the assay on A2780 and 59 µM in the assay on WiDr.

Take `CC(C)C/C=C(/C(=O)c1ccccc1)c1ccccc1`: the 50% growth inhibitory concentration (GI50) in the assay on SW1573 was found to be 33 µM; in the assay on A2780, 21 µM; with WiDr it was 21 µM.

As for `CC(C)C/C=C(\CO)C(=O)c1ccccc1`, the results for the GI50 with SW1573, in the assay with A2780 and in the assay on WiDr were 24 µM, 18 µM and 19 µM, respectively.

`Cc1ccc(/C=C\C(=O)CC(O)CC(C)C)cc1` (stereo not drawn): the GI50 with SW1573 was determined as 12 µM; with A2780, 3.9 µM; in the assay with WiDr it was 15 µM.

Regarding `C/C(=C\CC(C)C)C(=O)c1ccccc1`, the GI50 in the assay on SW1573, in the assay with A2780 and with WiDr was > 100 µM each time.

Take `C/C(=C\C1CCCCC1)C(=O)c1ccccc1`: the figures for the GI50 in the assay with SW1573, in the assay with A2780 and with WiDr were 36 µM, 28 µM and 41 µM, respectively.

As to `CC(C)C/C=C/C(=O)c1ccccc1`, the GI50 in the assay with SW1573 was found to be 31 µM; with A2780, 20 µM; in the assay with WiDr, 22 µM.

`CC(C)C/C=C/C(=O)CC(O)CC(C)C` (stereo not drawn): the GI50 is 27 µM in the assay on SW1573, 17 µM in the assay with A2780 and 21 µM in the assay with WiDr.

With `CC(C)CC(O)CC(=O)/C=C\c1ccccc1` (stereo not drawn), the GI50 was found to be 13 µM in the assay with SW1573, 2.6 µM with A2780 and 16 µM with WiDr.

As for `CC(C)CC(O)C(C)C(=O)/C=C\c1ccc(Br)cc1` (stereo not drawn), the results for the GI50 with SW1573, with A2780 and in the assay with WiDr were 11 µM, 5.5 µM and 12 µM, respectively.

On to `CCCCCC/C=C/C(=O)CC(O)CCCCCC` (stereo not drawn), for which the 50% growth inhibitory concentration (GI50) was 25 µM in the assay with SW1573, 26 µM with A2780 and 31 µM in the assay on WiDr.

On to `O=C(/C=C/CCCCCCCCCCBr)CC(O)CCCCCCCCCCBr` (stereo not drawn), for which the concentration for 50% growth inhibition (GI50) was determined as 30 µM with SW1573, 16 µM in the assay on A2780 and 32 µM in the assay with WiDr.

Consider `CC(=O)/C=C/C1CCCCC1`, for which the GI50 was determined as 30 µM in the assay with SW1573, 21 µM with A2780 and 23 µM with WiDr.

As to `O=C(/C=C/c1ccccc1)CC(O)c1ccccc1` (stereo not drawn), the GI50 with SW1573 stood at 4.3 µM; in the assay with A2780 it was 3.3 µM; in the assay with WiDr, 14 µM.

As for `CCCCCC/C=C/C(C)=O`, the GI50 was found to be 79 µM in the assay with SW1573, 91 µM in the assay on A2780 and 56 µM in the assay on WiDr.

With `O=C(/C=C/C1CCCCC1)CC(O)C1CCCCC1` (stereo not drawn), the GI50 in the assay on SW1573 was found to be 3.1 µM; in the assay on A2780 it was 1.8 µM; in the assay on WiDr it was 2.9 µM.
